MT stabilize HCS = microtubule stabilization, imaging screen | HeLa tubulin immunostaining HCS, 24 h; share of cells brighter than vehicle mean+2SD | 200,000 compounds, 0.83% hits | AID 2205 | % tubulin-high responders, % at 10 µM;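 active = plate Z-score above 3 for both tubulin-high and condensed-nucleus cell shares, with cell loss under 80%, at 10 µM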;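 note: anti alpha tubulin signal scored within the nucleus-defined area of each cell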
APP transl inh = APP translation inhibition; SH-SY5Y APP 5'UTR-luciferase reporter, luminescence; inhibition, % at 2 µM; 190,000 compounds, 0.82% hits; AID 1285;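 active = inhibition above a set limit, derived from the sample mean plus 3 SD, cut at about 45% in these data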
BaF3 tox = counter-screen for JAK2V617F inhibitors: parental Ba/F3 viability inhibitors | CellTiter-Glo ATP luminescence | inhibition, % at 5.6 µM | 220,000 compounds, 1.1% hits;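 active = inhibition above a per-campaign cutoff, the mean inhibition of all tested compounds plus 3 SD, cut at about 27% in these data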
bCat nuc transl = beta-catenin nuclear translocation modulation; nuclear translocation activity, % at 5 µM; HeLa beta-catenin nuclear translocation, immunofluorescence imaging; 190,000 compounds, 0.3% hits;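 active = nuclear translocation activity above 50% at 5 µM, with a well cell count of 50 or more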;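 note: per-cell ratio of nuclear to cytoplasmic median beta-catenin stain intensity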
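Test system: human HeLa cell line; Doses: 5 µM primary, 0.02–20 µM confirmation; Incubation: 24 h compound exposure, 37°C; Detection: beta-catenin immunofluorescence imaging with DAPI; Read-out: beta-catenin nuclear/cytoplasmic ratio, % activation.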
Ba/F3 V617F tox = reduce viability of Ba/F3 cells dependent on JAK2V617F | inhibition, % at 5.6 µM | AID 1446 | Ba/F3 EpoR-JAK2V617F viability, ATP luminescence | 220,000 compounds, 1.1% hits;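 active = inhibition above the campaign mean plus 3 SD over all tested compounds, cut at about 24% in these data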;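 note: cytokine-independent growth of Ba/F3 cells driven by EpoR plus mutant JAK2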
Lmaj promast = inhibitors of Leishmania major promastigote growth. Leishmania major promastigotes, resazurin fluorescence viability. inhibition, % at 10 µM. 200,000 compounds, 9% hits; in the data active = inhibition above about 50%;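 note: promastigotes grown with compound for 44 hours at 28 °C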
Each line names hits and unclear results; the compound was inactive in the other large screens. This is a sample that favours compounds with a hit; in the whole collection about 9.6% have one here.

Cc1nc(SCC(=O)NC(=O)NC2CCCCC2)nc(C)c1C	none
Nc1nc(SCC(=O)Nc2ccc(S(N)(=O)=O)cc2)n[nH]1	none
Cc1cc(/C=N/n2cnnc2)c(C)n1-c1ccccc1	none
COCCNC(=S)N/N=C(\C)c1ccccc1O	APP transl inh 79
Cc1csc2ncc(C(=O)N3c4ccccc4CC3C)c(=O)n12 (stereo not drawn)	BaF3 tox 39
Cn1nnnc1SCC(=O)Nc1ccc2c(c1)OCO2	none
N#Cc1c(NCCN)nc(NCc2ccccc2)c2c1CCN(Cc1ccccc1)C2	Lmaj promast 97.0
COc1ccc2c(c1)c1nnc(SCC(=O)N3CCCCC3C)nc1n2C (stereo not drawn)	Lmaj promast 85
CC(Oc1cccc(F)c1)c1ccnc2nc(/N=C/N(C)C)nn12 (stereo not drawn)	none
CCn1ncc(C2=NOC(C(=O)NCc3ccc(Cl)cc3)C2)c1C (stereo not drawn)	APP transl inh 49.1, bCat nuc transl 277.6
CCCN(CCC)CCCOC(=O)c1ccc(Cl)cc1Cl	Lmaj promast 90
O=[N+]([O-])c1nn(-c2ccc3c(c2)OCCO3)n(O)c1=NC1CCCC1	none (no result: APP transl inh, bCat nuc transl)
O=C(Nc1n[nH]c(C(F)(F)F)n1)C1CC1	none
CC(C)Oc1cccc(C(=O)C2CCCN(Cc3cccn3-c3cccnc3)C2)c1 (stereo not drawn)	none (no result: MT stabilize HCS, APP transl inh, Lmaj promast)
CCOC(=O)C1=C(C)NC(C)=C(C(=O)OCC)C1C	none
O=C(/C=C/c1ccc([N+](=O)[O-])s1)N1CCCC1	Lmaj promast 88
CCN1CCN(CC(O)COC(c2ccccc2)c2ccccc2)CC1 (stereo not drawn)	none
C=CCNC(=S)Nc1ccccc1	none
CC1(OC(=O)c2cccs2)C(=O)C=C2C=C3CCCN3C=C2C1=O (stereo not drawn)	none (no result: MT stabilize HCS, APP transl inh, BaF3 tox, Ba/F3 V617F tox, Lmaj promast)
Cc1ccc(Cl)cc1N1CCN(CC(=O)Nc2ccc(CN3CCCCC3)cc2)CC1	Lmaj promast 98.5
Cc1c(Cl)cnc(NC(=O)COC(=O)c2ccc3ncsc3c2)c1Cl	Lmaj promast 62 (no result: bCat nuc transl)
Cc1cccc(OCC(O)Cn2c(=N)n(CCN3CCCCC3)c3ccccc32)c1 (stereo not drawn)	BaF3 tox 55, Ba/F3 V617F tox 25, Lmaj promast 100
CCC(c1nnnn1Cc1ccco1)N(CCc1ccccc1)Cc1cc2cc(C)ccc2[nH]c1=O (stereo not drawn)	none (no result: MT stabilize HCS, APP transl inh, BaF3 tox, Ba/F3 V617F tox, Lmaj promast)
CN1CCC2(CC1)N=C(c1ccc(F)cc1)C(=S)N2C(=O)c1ccc(C(C)(C)C)cc1	none
Cc1ccc2nc(-c3ccccc3)c(CN3CCN(c4ccccc4F)CC3)n2c1	Lmaj promast 80
C#CC(CC)(CC)NC(=S)Nc1ccc(S(N)(=O)=O)cc1	none
CC1CC(C)CN(CCOc2ccc(Cl)cc2Cl)C1 (stereo not drawn)	Lmaj promast 97
COc1cccc(/C=N\NC(=O)C2C(=O)NCC2c2ccccc2)c1O (stereo not drawn)	Lmaj promast 96
O=C(Nc1ccc(C(=O)Oc2ccccc2)c(O)c1)c1ccco1	Lmaj promast 55.0
CCOc1cccc(C2NC(=S)NC(C)=C2C(=O)Nc2ccccc2)c1 (stereo not drawn)	MT stabilize HCS 13.7
COc1cc(C(C)=O)ccc1Oc1ncnc2c1cnn2-c1ccc(F)cc1	none
Cc1ccc(C(=O)NCC(=O)OCC(=O)NCC(F)(F)F)cc1	none
Cc1cc(=O)oc2cc(OCC(=O)Nc3cccc(S(=O)(=O)N(C)C)c3)ccc12	Lmaj promast 60 (no result: bCat nuc transl)
O=C(Cn1c(=O)oc2cc(S(=O)(=O)N3CCOCC3)ccc21)N1CCc2ccccc2C1	none
COc1cc(/C=C/C(=O)O)cc(S(=O)(=O)N(CC(C)C)CC(C)C)c1OC	none
CSc1ccc(C(=O)C2CCCN(Cc3cccn3-c3cccnc3)C2)cc1 (stereo not drawn)	Lmaj promast 85
COc1ccccc1C(=O)NCC(=O)N/N=C/c1ccc([N+](=O)[O-])cc1	BaF3 tox 48
Cc1nc([N+](=O)[O-])c(Br)n1CC(=O)c1ccc(Cl)cc1	Lmaj promast 99 (no result: bCat nuc transl)
Cc1ccc(S(=O)(=O)c2c(N)n(Cc3ccco3)c3nc4ccccc4nc23)cc1	Lmaj promast 74
Cc1ccc(NC(=O)c2cc(-c3ccccc3)nn2-c2ccccc2)c(Br)c1	Lmaj promast 69 (no result: bCat nuc transl)
CC1CCCC(NC(=O)COC(=O)CSc2ccc3ccccc3c2)C1C (stereo not drawn)	Lmaj promast 55 (no result: bCat nuc transl)
CC(Sc1nnc(Cc2ccc3c(c2)OCO3)o1)C(N)=O (stereo not drawn)	none
COC(=O)c1ccc(NC(=O)CSc2nnc(COc3ccc4c(c3)CCCC4)o2)cc1	BaF3 tox 96.4
Cc1cccc(NC(=O)COc2cccc3c2CCN(C)C3=O)c1C	none
CCOC(=O)C1(CCOc2ccccc2)CCN(Cc2ccc(COC)o2)CC1	Lmaj promast 66.2
COc1ccc2c(c1)-c1nc(/N=C/c3ccccc3O)sc1CC2	none
CCN(C(=O)COc1ccc(C)nc1[N+](=O)[O-])C1CCS(=O)(=O)C1 (stereo not drawn)	Lmaj promast 51 (no result: bCat nuc transl)
Cc1cccc(C)c1NC(=O)COC(=O)c1cc(=O)c2ccccc2o1	none (no result: MT stabilize HCS, APP transl inh, Lmaj promast)
CCOc1ccc(/C(CCC(=O)O)=N/NC(=S)NC(C)C)cc1	none
COc1ccc(NC(=O)C/C(C)=N/NC(=O)C(=O)NC2CCCCC2)c(OC)c1	none (no result: bCat nuc transl)
Cc1nc2scc(-c3ccc(C(C)(C)C)cc3)c2c(=O)n1N	none
CCN1/C(=C/c2sc(-c3ccccc3C)c[n+]2C)Sc2ccccc21	BaF3 tox 80, Ba/F3 V617F tox 100, Lmaj promast 100
C/C(=N\Nc1nc2ccccc2[nH]1)c1ccc2c(c1)OCCO2	Lmaj promast 100
O=C(Nc1ccc(S(=O)(=O)Nc2ccc(F)cc2)cc1)c1ccc(CN2CCOCC2)cc1	Lmaj promast 98.5
COCCNC(=O)c1cc2oc3ccccc3c2n1C	none
CN1C(=O)C2C(c3ccc(N(C)C)cc3)=NN(Cc3ccccc3)C2C1=O (stereo not drawn)	none
COc1ccc(-c2nn3c(-c4cccc(C)c4)nnc3s2)cc1OC	MT stabilize HCS 33 (no result: bCat nuc transl)
CCCCCCCCNC(=S)NCCN1CCCCC1	Lmaj promast 97

Bioassay records as filed in PubChem BioAssay.
